From ChEMBL document CHEMBL2331531, “Synthesis and biological evaluation of urea derivatives as highly potent and selective rho kinase inhibitors” (J Med Chem, 2013)

Tests used:
[1] = biological target: Rho-associated protein kinase 1 (Homo sapiens, UniProt Q13464); experiment: Inhibition of ROCK1 (unknown origin) after 4 hrs by HTRF assay
[2] = Volume of distribution in Sprague-Dawley rat at 1 mg/kg, iv by LC-MS/MS analysis; assay type: ADME, organism-based; design: dose 1 mg/kg, route intravenous; details: in vivo
CYP1A2 = biological target: T1, CYP1A2 (Homo sapiens, UniProt P05177); experiment: Inhibition of CYP1A2 (unknown origin)-mediated phenaceten demethylation to acetaminophen at 10 uM relative to control; assay type: ADME; details: probe phenacetin (printed: phenaceten)
T1 sequence (P05177 whole entry): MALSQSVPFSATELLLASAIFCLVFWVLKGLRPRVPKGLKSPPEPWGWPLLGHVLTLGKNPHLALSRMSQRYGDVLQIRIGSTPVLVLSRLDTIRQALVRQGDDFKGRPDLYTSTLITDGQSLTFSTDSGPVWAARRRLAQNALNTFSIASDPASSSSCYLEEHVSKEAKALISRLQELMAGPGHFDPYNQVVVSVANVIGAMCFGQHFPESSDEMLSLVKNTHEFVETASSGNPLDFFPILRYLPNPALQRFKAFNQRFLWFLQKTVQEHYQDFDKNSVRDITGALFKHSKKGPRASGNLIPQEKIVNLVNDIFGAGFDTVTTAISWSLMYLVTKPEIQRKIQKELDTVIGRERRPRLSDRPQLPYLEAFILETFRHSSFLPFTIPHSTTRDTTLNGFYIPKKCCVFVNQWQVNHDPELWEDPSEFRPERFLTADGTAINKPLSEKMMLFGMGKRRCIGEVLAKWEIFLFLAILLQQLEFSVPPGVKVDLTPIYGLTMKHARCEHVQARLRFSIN

[3] = Half life in Sprague-Dawley rat at 1 mg/kg, iv by LC-MS/MS analysis; assay type: ADME, organism-based; design: dose 1 mg/kg, route intravenous; details: in vivo
[4] = Cmax in Sprague-Dawley rat at 1 mg/kg, iv by LC-MS/MS analysis; assay type: ADME, organism-based; design: dose 1 mg/kg, route intravenous; details: in vivo
Rattus norvegicus = experiment: (§1) AUC in Sprague-Dawley rat at 1 mg/kg, iv by LC-MS/MS analysis; assay type: ADME, organism-based, Plasma; design: dose 1 mg/kg, route intravenous; details: in vivo
[5] = biological target: Rho-associated protein kinase 2 (Homo sapiens, UniProt O75116); experiment: Inhibition of ROCK2 (unknown origin) after 4 hrs by HTRF assay
Chain of Rho-associated protein kinase 2 (O75116 whole entry): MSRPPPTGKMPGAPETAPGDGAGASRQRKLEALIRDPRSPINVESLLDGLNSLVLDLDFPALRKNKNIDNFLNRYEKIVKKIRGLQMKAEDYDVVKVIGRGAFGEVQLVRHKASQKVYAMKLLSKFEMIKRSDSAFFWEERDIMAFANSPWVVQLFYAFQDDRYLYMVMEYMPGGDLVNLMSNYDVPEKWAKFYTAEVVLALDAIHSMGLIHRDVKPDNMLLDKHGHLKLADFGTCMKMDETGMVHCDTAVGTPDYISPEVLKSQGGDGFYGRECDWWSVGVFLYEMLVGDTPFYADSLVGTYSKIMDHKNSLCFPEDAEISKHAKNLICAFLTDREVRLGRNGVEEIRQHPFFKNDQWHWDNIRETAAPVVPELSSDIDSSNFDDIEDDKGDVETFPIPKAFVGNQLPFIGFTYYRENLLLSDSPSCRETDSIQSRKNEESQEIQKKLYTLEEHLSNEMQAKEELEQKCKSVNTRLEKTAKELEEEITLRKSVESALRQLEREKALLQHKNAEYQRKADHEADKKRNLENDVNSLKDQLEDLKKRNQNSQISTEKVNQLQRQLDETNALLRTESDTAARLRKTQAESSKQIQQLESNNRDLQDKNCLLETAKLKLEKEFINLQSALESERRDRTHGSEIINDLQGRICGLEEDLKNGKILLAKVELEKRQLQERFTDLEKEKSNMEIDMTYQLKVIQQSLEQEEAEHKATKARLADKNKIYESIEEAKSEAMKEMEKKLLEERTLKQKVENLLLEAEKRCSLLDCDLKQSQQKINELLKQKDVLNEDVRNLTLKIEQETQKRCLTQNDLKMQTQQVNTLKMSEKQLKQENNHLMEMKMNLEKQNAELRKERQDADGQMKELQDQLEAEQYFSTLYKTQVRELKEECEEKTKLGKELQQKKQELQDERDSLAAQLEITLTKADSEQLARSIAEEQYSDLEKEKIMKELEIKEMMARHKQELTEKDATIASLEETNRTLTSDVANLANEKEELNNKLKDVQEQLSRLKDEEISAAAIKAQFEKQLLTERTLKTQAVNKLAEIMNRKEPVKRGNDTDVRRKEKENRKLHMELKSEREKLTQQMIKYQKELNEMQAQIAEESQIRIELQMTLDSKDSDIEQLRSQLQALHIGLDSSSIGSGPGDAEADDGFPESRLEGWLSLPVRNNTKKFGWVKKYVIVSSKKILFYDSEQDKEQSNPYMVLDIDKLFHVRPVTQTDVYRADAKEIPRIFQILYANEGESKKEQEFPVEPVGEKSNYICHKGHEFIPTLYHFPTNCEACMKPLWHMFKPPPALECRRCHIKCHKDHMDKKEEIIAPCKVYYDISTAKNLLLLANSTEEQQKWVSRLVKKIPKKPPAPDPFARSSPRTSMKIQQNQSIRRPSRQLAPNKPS

[6] = Inhibition of ROCK-mediated myosin light chain bisphosphorylation in rat A7R5 cells after 1 hr by fluorescence assay in presence of L-alpha-lysophosphatidic acid; assay type: cell-based
Procedure, shortened: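 A7r5 cells in 20% FBS DMEM, plated 5000/well overnight, serum-starved 4 h in 0.05% FBS DMEM; compound 13333 nM to 18 nM final for 1 h, then 10 μM LPA 10 min; fixed, permeabilized, anti-ppMLC plus IR800 secondary; infrared scan, ppMLC signal normalized to TO-PRO-3 nuclear signal. IC50 as mean of two or more experiments.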

CYP2C9 = CYP2C9 (Homo sapiens, UniProt P11712); experiment: Inhibition of CYP2C9 (unknown origin)-mediated tolbutamide hydroxylation to hydroxy tolbutamide at 10 uM relative to control; assay type: ADME; details: probe tolbutamide
Chain of CYP2C9 (P11712 whole entry): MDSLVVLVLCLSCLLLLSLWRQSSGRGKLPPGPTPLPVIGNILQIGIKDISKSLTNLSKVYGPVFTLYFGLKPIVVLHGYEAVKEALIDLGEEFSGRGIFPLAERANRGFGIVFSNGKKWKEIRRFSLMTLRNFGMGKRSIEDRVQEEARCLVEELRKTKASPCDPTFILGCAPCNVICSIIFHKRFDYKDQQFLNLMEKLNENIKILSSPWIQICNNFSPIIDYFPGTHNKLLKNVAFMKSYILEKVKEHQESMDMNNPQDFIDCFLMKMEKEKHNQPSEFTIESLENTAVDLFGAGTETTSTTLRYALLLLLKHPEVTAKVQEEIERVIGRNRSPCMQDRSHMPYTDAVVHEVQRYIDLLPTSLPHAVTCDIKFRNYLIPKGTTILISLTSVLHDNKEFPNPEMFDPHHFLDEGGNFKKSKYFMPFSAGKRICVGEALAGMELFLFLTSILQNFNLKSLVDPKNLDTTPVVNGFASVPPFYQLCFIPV

[7] = Half life in human liver microsomes; assay type: ADME, Microsome
CYP3A4 = CYP3A4 (Homo sapiens, UniProt P08684); experiment: Inhibition of CYP3A4 (unknown origin)-mediated midazolam hydroxylation to 1'-Hydroxymidazolam at 10 uM relative to control; assay type: ADME; details: probe midazolam
Chain of CYP3A4 (P08684 whole entry): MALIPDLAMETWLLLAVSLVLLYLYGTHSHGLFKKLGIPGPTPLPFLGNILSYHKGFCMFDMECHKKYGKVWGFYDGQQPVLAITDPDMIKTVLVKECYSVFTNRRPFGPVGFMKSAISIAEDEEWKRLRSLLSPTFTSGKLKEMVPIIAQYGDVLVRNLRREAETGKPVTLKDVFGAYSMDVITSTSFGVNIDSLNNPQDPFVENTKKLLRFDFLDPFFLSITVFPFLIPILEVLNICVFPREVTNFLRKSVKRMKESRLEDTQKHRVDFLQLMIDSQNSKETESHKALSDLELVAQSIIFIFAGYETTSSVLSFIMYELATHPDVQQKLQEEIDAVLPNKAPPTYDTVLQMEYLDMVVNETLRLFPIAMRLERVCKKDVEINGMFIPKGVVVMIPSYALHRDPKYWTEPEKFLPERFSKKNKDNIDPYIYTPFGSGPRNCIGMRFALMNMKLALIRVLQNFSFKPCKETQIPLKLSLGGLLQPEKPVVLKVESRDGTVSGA

[8] = Oral bioavailability in Sprague-Dawley rat at 2 mg/kg by LC-MS/MS analysis; assay type: ADME, organism-based; details: in vivo
CYP2D6 = CYP2D6 (Homo sapiens, UniProt P10635); experiment: Inhibition of CYP2D6 (unknown origin)-mediated bufuralol hydroxylation to 4'-Hydroxybufuralol at 10 uM relative to control; assay type: ADME; details: probe bufuralol
Chain of CYP2D6 (P10635 whole entry): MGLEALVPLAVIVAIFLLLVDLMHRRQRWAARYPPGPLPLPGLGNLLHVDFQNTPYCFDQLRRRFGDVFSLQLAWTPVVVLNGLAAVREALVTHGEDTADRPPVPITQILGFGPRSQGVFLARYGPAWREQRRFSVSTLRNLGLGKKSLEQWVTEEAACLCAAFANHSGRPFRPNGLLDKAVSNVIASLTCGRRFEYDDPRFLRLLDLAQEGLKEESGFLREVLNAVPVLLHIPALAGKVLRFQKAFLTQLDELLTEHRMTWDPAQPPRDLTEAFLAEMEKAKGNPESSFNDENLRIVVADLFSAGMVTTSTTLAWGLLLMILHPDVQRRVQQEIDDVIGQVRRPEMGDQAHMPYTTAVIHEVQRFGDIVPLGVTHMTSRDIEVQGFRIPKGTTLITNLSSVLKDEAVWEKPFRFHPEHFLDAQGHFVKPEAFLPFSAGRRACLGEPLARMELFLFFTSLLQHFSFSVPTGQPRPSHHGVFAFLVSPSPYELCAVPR

[9] = Inhibition of PKA (unknown origin) after 70 mins by luminescence assay; design: species or system Homo sapiens
[10] = biological target: Mitogen-activated protein kinase 10 (Homo sapiens, UniProt P53779); experiment: Inhibition of JNK3 alpha1 (unknown origin) using biotinylated Flag-ATF2 as substrate after 15 mins by HTRF assay
[11] = biological target: Serine/threonine-protein kinase MRCK alpha (Homo sapiens, UniProt Q5VT25); experiment: Inhibition of MRCKalpha (unknown origin) using LCD-AKRRRRLSSLRA-NH2 as substrate after 75 mins by luminescence assay in presence of [33P]ATP
[12] = as §1; assay type: ADME, organism-based, Plasma; design: dose 1 mg/kg, route intravenous; details: Sprague-Dawley, plasma
[13] = Clearance in Sprague-Dawley rat at 1 mg/kg, iv by LC-MS/MS analysis; assay type: ADME, organism-based; design: dose 1 mg/kg, route intravenous; details: in vivo
MAP kinase p38 = MAP kinase p38 (Homo sapiens, UniProt O15264+Q15759+Q16539+P53778); experiment: Inhibition of p38 (unknown origin) using biotinylated Flag-ATF2 as substrate after 30 mins by HTRF assay; assay type: protein assay
[14] = Aqueous solubility in potassium phosphate buffer at pH 5.5 after 24 hrs by HPLC analysis; assay type: physicochemical; details: pH 5.5, 24 h
Cytochrome P450 3A4 = Cytochrome P450 3A4 (Homo sapiens, UniProt P08684); experiment: Inhibition of CYP3A4 (unknown origin)-mediated midazolam hydroxylation to 1'-Hydroxymidazolam; assay type: ADME
Chain of Cytochrome P450 3A4 (P08684 whole entry): as the sequence (P08684 whole entry) above

Cytochrome P450 1A2 = biological target: T2, Cytochrome P450 1A2 (Homo sapiens, UniProt P05177); experiment: Inhibition of CYP1A2 (unknown origin)-mediated phenaceten demethylation to acetaminophen; assay type: ADME
T2 sequence (P05177 whole entry): T1 sequence (P05177 whole entry)

Cytochrome P450 2D6 = Cytochrome P450 2D6 (Homo sapiens, UniProt P10635); experiment: Inhibition of CYP2D6 (unknown origin)-mediated bufuralol hydroxylation to 4'-Hydroxybufuralol; assay type: ADME
Chain of Cytochrome P450 2D6 (P10635 whole entry): as the sequence (P10635 whole entry) above

Cytochrome P450 2C9 = Cytochrome P450 2C9 (Homo sapiens, UniProt P11712); experiment: Inhibition of CYP2C9 (unknown origin)-mediated tolbutamide hydroxylation to hydroxy tolbutamide; assay type: ADME
Chain of Cytochrome P450 2C9 (P11712 whole entry): as the sequence (P11712 whole entry) above

Chain of Rho-associated protein kinase 1 (Q13464 whole entry): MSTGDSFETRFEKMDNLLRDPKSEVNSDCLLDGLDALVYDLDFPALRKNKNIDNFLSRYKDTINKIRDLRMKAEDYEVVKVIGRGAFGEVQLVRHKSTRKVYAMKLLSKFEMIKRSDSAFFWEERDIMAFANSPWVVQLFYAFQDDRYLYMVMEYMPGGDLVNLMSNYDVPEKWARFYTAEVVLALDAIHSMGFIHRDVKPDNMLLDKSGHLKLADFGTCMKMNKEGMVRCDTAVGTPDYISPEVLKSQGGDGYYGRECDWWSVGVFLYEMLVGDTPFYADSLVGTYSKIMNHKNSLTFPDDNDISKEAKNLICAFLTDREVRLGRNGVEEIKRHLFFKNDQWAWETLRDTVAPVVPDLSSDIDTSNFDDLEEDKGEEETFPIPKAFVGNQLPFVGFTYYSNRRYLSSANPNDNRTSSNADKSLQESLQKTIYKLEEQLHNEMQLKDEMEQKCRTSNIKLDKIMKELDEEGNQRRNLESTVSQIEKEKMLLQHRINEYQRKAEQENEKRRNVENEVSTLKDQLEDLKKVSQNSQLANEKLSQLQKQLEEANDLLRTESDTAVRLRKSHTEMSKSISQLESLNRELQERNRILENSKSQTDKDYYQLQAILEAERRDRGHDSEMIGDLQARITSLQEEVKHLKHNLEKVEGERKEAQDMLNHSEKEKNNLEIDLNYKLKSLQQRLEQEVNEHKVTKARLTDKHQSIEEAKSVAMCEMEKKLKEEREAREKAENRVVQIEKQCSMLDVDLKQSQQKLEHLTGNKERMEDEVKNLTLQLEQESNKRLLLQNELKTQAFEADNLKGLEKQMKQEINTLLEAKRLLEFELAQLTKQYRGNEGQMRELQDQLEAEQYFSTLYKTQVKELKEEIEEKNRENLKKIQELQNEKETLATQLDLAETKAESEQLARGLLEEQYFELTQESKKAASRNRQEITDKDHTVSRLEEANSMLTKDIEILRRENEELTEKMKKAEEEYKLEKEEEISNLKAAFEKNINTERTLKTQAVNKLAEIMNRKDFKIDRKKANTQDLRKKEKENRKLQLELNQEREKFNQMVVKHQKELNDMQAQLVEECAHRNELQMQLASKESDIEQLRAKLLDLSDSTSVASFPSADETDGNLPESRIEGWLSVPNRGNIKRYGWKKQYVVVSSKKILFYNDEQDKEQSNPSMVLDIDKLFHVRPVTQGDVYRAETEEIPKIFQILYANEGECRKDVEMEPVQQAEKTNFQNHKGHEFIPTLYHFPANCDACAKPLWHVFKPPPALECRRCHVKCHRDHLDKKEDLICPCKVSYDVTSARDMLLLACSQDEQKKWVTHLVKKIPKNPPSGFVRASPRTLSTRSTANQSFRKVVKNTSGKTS

O=C(Nc1ccc(-c2cn[nH]c2)cc1)N(CCO)Cc1ccccc1
IC50 [1]: 33 nM
Vd [2]: 1.9 L/kg
inhibition at 10 µM (CYP1A2): 9%
half-life [3]: 1.9 h
Cmax [4]: 1100 nM
AUC (Rattus norvegicus): 3.6 µM·h
IC50 [5]: 12 nM
IC50 [6]: 59 nM
inhibition at 10 µM (CYP2C9): 93%
half-life [7]: > 2 h
inhibition at 10 µM (CYP3A4): 15%
bioavailability [8]: 46%
inhibition at 10 µM (CYP2D6): 29%
IC50 [9]: 610 nM

O=C(Nc1ccc(-c2cn[nH]c2)cc1)NC(CCO)c1cccc(F)c1 (stereo not drawn)
IC50 [1]: 10 nM
IC50 [10]: > 20000 nM
Vd [2]: 0.7 L/kg
inhibition at 10 µM (CYP1A2): -2%
half-life [3]: 2.1 h
Cmax [4]: 9200 nM
IC50 [11]: 6400 nM
AUC [12]: 9.5 µM·h
IC50 [5]: 2 nM
IC50 [6]: 32 nM
clearance [13]: 4.9 mL/min/kg
inhibition at 10 µM (CYP2C9): 71%
half-life [7]: > 2 h
inhibition at 10 µM (CYP3A4): 23%
bioavailability [8]: 28%
inhibition at 10 µM (CYP2D6): 41%
IC50 [9]: 580 nM
IC50 (MAP kinase p38): > 20000 nM

CCN(Cc1cccc(OC)c1)C(=O)Nc1ccc(-c2cn[nH]c2)cc1O[C@H]1CCN(C)C1
IC50 [1]: 4 nM
IC50 [10]: > 20000 nM
Vd [2]: 2.6 L/kg
inhibition at 10 µM (CYP1A2): 9%
half-life [3]: 1 h
Cmax [4]: 1100 nM
IC50 [11]: 1550 nM
AUC [12]: 1.3 µM·h
IC50 [5]: 1 nM
clearance [13]: 30 mL/min/kg
inhibition at 10 µM (CYP2C9): 65%
solubility [14]: soluble
inhibition at 10 µM (CYP3A4): 53%
bioavailability [8]: 11%
inhibition at 10 µM (CYP2D6): 83%
IC50 [9]: 6700 nM
IC50 (MAP kinase p38): > 20000 nM

COc1cccc(CN(CCO)C(=O)Nc2ccc(-c3cn[nH]c3)cc2)c1
IC50 [1]: 6 nM
IC50 [10]: > 20000 nM
Vd [2]: 1 L/kg
inhibition at 10 µM (CYP1A2): -23%
half-life [3]: 1.6 h
Cmax [4]: 3800 nM
IC50 [11]: 4310 nM
AUC [12]: 4.2 µM·h
IC50 (Cytochrome P450 3A4): 35000 nM
IC50 [5]: 1 nM
IC50 [6]: 19 nM
IC50 (Cytochrome P450 1A2): > 100000 nM
clearance [13]: 11.2 mL/min/kg
IC50 (Cytochrome P450 2D6): 40000 nM
IC50 (Cytochrome P450 2C9): 2000 nM
inhibition at 10 µM (CYP2C9): 95%
half-life [7]: 0.4 h
inhibition at 10 µM (CYP3A4): 37%
bioavailability [8]: 51%
inhibition at 10 µM (CYP2D6): 38%
IC50 [9]: 2990 nM
IC50 (MAP kinase p38): > 20000 nM

COc1cccc(CN(CCN(C)C)C(=O)Nc2ccc(-c3cn[nH]c3)cc2)c1
IC50 [1]: 6 nM
IC50 [10]: > 20000 nM
Vd [2]: 14 L/kg
inhibition at 10 µM (CYP1A2): -29%
half-life [3]: 1 h
Cmax [4]: 330 nM
IC50 [11]: 8700 nM
AUC [12]: 0.2 µM·h
IC50 (Cytochrome P450 3A4): 80000 nM
IC50 [5]: 1 nM
IC50 [6]: 4 nM
IC50 (Cytochrome P450 1A2): > 100000 nM
clearance [13]: 176 mL/min/kg
IC50 (Cytochrome P450 2D6): 3000 nM
IC50 (Cytochrome P450 2C9): 30000 nM
inhibition at 10 µM (CYP2C9): 35%
solubility [14]: soluble
half-life [7]: 0.567 h
inhibition at 10 µM (CYP3A4): 34%
bioavailability [8]: 10%
inhibition at 10 µM (CYP2D6): 85%
IC50 [9]: 456 nM
IC50 (MAP kinase p38): > 20000 nM

COc1cccc(CN(CCN2CCCC2)C(=O)Nc2ccc(-c3cn[nH]c3)cc2)c1
IC50 [1]: 13 nM
IC50 [10]: > 20000 nM
Vd [2]: 4.4 L/kg
inhibition at 10 µM (CYP1A2): 0%
half-life [3]: 1 h
Cmax [4]: 480 nM
AUC [12]: 0.6 µM·h
IC50 [5]: 3 nM
IC50 [6]: 6 nM
clearance [13]: 71 mL/min/kg
inhibition at 10 µM (CYP2C9): 24%
solubility [14]: soluble
half-life [7]: 0.417 h
inhibition at 10 µM (CYP3A4): 34%
bioavailability [8]: 0%
inhibition at 10 µM (CYP2D6): 88%
IC50 [9]: 541 nM
IC50 (MAP kinase p38): > 20000 nM

COc1cccc(CN(C)C(=O)Nc2ccc(-c3cn[nH]c3)cc2)c1
IC50 [1]: 4 nM
IC50 [10]: > 20000 nM
Vd [2]: 1.1 L/kg
inhibition at 10 µM (CYP1A2): 9%
half-life [3]: 1 h
Cmax [4]: 2600 nM
IC50 [11]: 1850 nM
AUC [12]: 5.9 µM·h
IC50 (Cytochrome P450 3A4): > 100000 nM
IC50 [5]: 1 nM
IC50 (Cytochrome P450 1A2): > 100000 nM
clearance [13]: 9.4 mL/min/kg
IC50 (Cytochrome P450 2D6): > 100000 nM
IC50 (Cytochrome P450 2C9): 600 nM
inhibition at 10 µM (CYP2C9): 96%
half-life [7]: 0.383 h
inhibition at 10 µM (CYP3A4): 27%
bioavailability [8]: 48%
inhibition at 10 µM (CYP2D6): 45%
IC50 [9]: 1810 nM
IC50 (MAP kinase p38): > 20000 nM
